Screening data as filed in PubChem BioAssay.
Shown are actives, neighbours in structure and some others; about 5.4% of the full set was active somewhere.
HePTP inh: blocks human HePTP tyrosine phosphatase. P35236. recombinant HePTP phosphatase activity, OD absorbance. inhibition, % at 20 µM. actives 0.64% (n = 110,000). AID 521; in the data active = inhibition above about 50%;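 also: plate controls were vehicle for no effect and reference inhibitor for full effect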
Target sequence (P35236 whole entry, looked up): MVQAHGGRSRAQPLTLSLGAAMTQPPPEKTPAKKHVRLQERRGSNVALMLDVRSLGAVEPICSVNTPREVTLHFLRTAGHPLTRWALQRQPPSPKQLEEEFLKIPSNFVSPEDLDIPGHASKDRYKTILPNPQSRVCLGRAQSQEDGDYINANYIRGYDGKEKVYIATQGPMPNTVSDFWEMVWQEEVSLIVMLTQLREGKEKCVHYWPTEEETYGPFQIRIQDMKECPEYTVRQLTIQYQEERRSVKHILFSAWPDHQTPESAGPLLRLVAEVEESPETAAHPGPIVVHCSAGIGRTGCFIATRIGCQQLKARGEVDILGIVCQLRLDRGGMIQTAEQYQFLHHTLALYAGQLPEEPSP
PLAP activator: activates human placental alkaline phosphatase | activation fold at 20 µM | AID 696 | actives 1.2% (n = 96,000) | purified PLAP enzyme, luminescent substrate read-out; active compounds read high | P05187; in the data active = activation fold above about 2
PostGolgi yeast: growth inhibition of a yeast mutant, post-Golgi transport screen; post-Golgi transport phenotypic cell assay; inhibition, % at 10 µM; actives 0.9% (n = 98,000);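 also: yeast cells grown in 1536-well plates; yeast grown about 18 h at 30C before absorbance read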
Ecoli WT expand: growth inhibitors of E. coli BW25113 wild type | OD600 absorbance | growth inhibition, % at 100 µM | actives 0.15% (n = 98,000);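 active = growth inhibition above about 50% at one test dose, limit read from the data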;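 also: growth measured after 20 h incubation at 37 °C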
tolC growth inh: growth inhibitors of E. coli BW25113 tolC mutant | OD615 | growth inhibition, % at 10 µM (by protocol) | actives 2.2% (n = 65,000);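 active = growth inhibition at or above a cutoff equal to the mean over every tested compound plus 3 SD, cut at about 60% in these data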;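 also: growth measured after 20 h incubation at 37 °C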
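Signal: optical density read at 615 nm; Assay system: E. coli ΔtolC::kan strain BW25113; Times: 20 h incubation with compound, 37 °C; Dosing: 10 µM final, single dose.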
PostGolgi ctrl: inhibits growth of the yeast control strain | efflux-deficient yeast background strain, growth absorbance A615, 16 h | inhibition, % at 10 µM | actives 5% (n = 98,000) | AID 738
* = called active by the depositor; / = not tested or not shown. Rule as the data show it, unless noted: active = inhibition above about 30%; inactive = the rest.

SMILES	HePTP inh	PLAP activator	PostGolgi yeast	Ecoli WT expand	tolC growth inh	PostGolgi ctrl
COc1ccc(CCN=C(C)C2=C(O)COC2=O)cc1OC	6.0	/	/	/	/	/
O=C(NCc1cccs1)C1CCCN(c2nc3ccccc3o2)C1 (stereo not given)	-7.3	0.8	12.7	-3.0	4.4	42.5*
Cc1cc(C(=O)CSc2nc3ccccc3[nH]2)c(C)n1C	8.6	1.8	11.2	-5.0	0.3	6.8
CCOC(=O)c1c(NC(=O)CC2Nc3cc(C)c(C)cc3NC2=O)sc2c1CCCC2 (stereo not given)	-0.6	/	/	/	/	/
CN(C)c1ccc(-c2nc3ccccn3c2/N=C/c2cccc([N+](=O)[O-])c2O)cc1	-17.0	/	/	/	/	/
CCCC(=O)Nc1cccc(NC(=S)NC(=O)c2ccccc2Cl)c1	-4.5	/	/	/	/	/
O=C(Nc1nnc(-c2ccccc2)o1)C1CCCCC1	/	1.1	5.6	-3.0	/	-1.4
O=C(Cc1ccc([N+](=O)[O-])cc1)N1c2ccccc2Sc2ccccc21	-13.6	/	/	/	/	/
COc1cc(C(=O)Nc2sc3c(c2C#N)CCN(C(C)=O)C3)cc(OC)c1OC	/	1.2	1.8	-3.0	/	31.0*
COc1ccc(NS(=O)(=O)c2ccc(NC(=S)NC(=O)c3sc4cc(F)ccc4c3Cl)cc2)nn1	5.6	/	/	/	/	/
Cc1ccc2oc(-c3ccc(C)c(NC(=O)c4ccc(Br)o4)c3)nc2c1	-6.1	/	/	/	/	/
COCCCn1c(Cc2csc(Nc3cccc(Cl)c3)n2)nnc1SCC(=O)OC	19.4	2*	-6.5	21.0	11.3	-2.6
COc1cccc(OC)c1Oc1ccc(C(F)(F)F)cn1	8.8	1	-0.3	5.0	-6.2	3.9
NC(=O)C1(N2CCCCC2)CCN(c2nc(-c3ccc(Br)cc3)cs2)CC1	/	0.8	6.0	0.0	/	60.4*
O=C(CSc1ncc(-c2ccc(F)cc2)n1Cc1ccco1)Nc1ccc2c(c1)OCO2	8.4	0.8	18.6	2.0	69.7*	30.9*
CN(C)C(=O)C1(C)CSSC(C)(C(=O)N(C)C)CSSC(C)(C(=O)N(C)C)CSS1 (stereo not given)	-2.1	/	/	/	/	/
Nc1c(C(=O)c2ccccc2)oc2ccccc12	/	0.7	8.1	7.0	/	1.7
Cc1cccc(N2C(N)=C(C#N)C(C#N)(C#N)C2c2ccccc2)c1 (stereo not given)	1.4	0.9	1.4	8.0	100.0*	24.8
Cc1cc(NC(=O)CSc2nc3ccc(Cl)cc3[nH]2)no1	/	2.7*	4.0	8.0	/	13.5
CC(C)CCn1c(SCc2ccc(Cl)cc2)nc2c1c(=O)[nH]c(=O)n2C	6.8	0.9	15.4	-17.0	-0.6	19.3
CC1CCCCN1Cc1nc2c(c(=O)n(C)c(=O)n2C)n1CCc1ccccc1 (stereo not given)	/	1.1	-4.8	8.0	/	37.9*
Cc1ccc(OS(=O)(=O)c2ccccc2)c(/C=N/N=C2\NC(=O)C(C)S2)c1 (stereo not given)	/	/	-5.5	-4.0	/	40.9*
O=C(CCC1CCCCC1)Nc1ccncc1	-5.6	/	/	/	/	/
COc1cc2c(C#N)c(N3CCc4ccccc4C3)nc(N)c2c(N)n1	13.3	1.4	27.4	-14.0	74.2*	76.8*
O=C1C(=Cc2cccc3ccccc23)C(=O)c2ccccc21	-9.5	/	/	/	/	/
SMILES	HePTP inh	PLAP activator	PostGolgi yeast	Ecoli WT expand	tolC growth inh	PostGolgi ctrl
CCOC(=O)c1c2n(c3c(NCc4ccccc4)ncnc13)CCCC2	6.0	2.5*	2.0	6.0	7.6	4.0
COc1ccccc1NC(=O)CN1CCN(CC(=O)Nc2ccc(Cl)c(C(F)(F)F)c2)CC1	4.0	1.5	-1.8	-2.0	26.3	82.1*
Cc1c(O)ccc(-c2[nH]ncc2-c2nc3ccccc3s2)c1O	/	2.2*	14.3	0.0	/	-0.6
CS(=O)(=O)N(CC(=O)N1CCc2ccccc2C1)Cc1ccccc1	/	2.2*	-2.6	1.0	/	11.8
COC(=O)c1ccccc1NC(=O)C1CCCN(S(=O)(=O)c2ccccc2)C1 (stereo not given)	6.6	0.8	-7.3	-10.0	32.2	41.2*
Cc1ccc(C)c(NC(=O)/C=C/c2ccc3c(c2)OCO3)c1	0.5	/	/	/	/	/
CC(C)(C)NC(=O)c1ccccc1C(=O)O	6.3	/	/	/	/	/
Cc1ccc(-c2cc(C(=O)NCc3ccc4c(c3)OCO4)[nH]n2)c(O)c1C	-2.5	1.6	-3.2	-6.0	4.5	30.9*
CS(=O)(=O)c1ccc2nc(NC(=O)C3COc4ccccc4O3)sc2c1 (stereo not given)	-1.7	1	1.6	-6.0	9.1	6.9
O=C(c1ccccc1)c1sc(N2CCCCCC2)nc1-c1ccccc1	/	1.1	-4.7	-22.0	/	32.6*
Cc1cccc(NC(=O)c2cccc(NS(=O)(=O)c3ccc(Cl)cc3)c2)c1	/	1.4	-2.0	2.0	/	-7.2
